Experimental data published in ChEMBL document CHEMBL4152223 (Eur J Med Chem, 2018).
Values after ≈ are worked out from the molar mass of the structure shown.

Key:
[1] = Selectivity index, ratio of IC50 for human HepG2 cells to MIC for Mycobacterium tuberculosis H37Rv after 14 days; format: toxicity; conditions: read-out: Selectivity Index
Summary of the method: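 SI is calculated as HepG2 IC50 divided by MIC. HepG2 cells (passage 2-4) were grown in EMEM with 10% FBS, L-glutamine and non-essential amino acids. Compounds in DMSO were tested in triplicate at eight concentrations, and viability was read by MTS tetrazolium reduction. IC50 is the concentration reducing viability to 50% of control. 10% DMSO served as the 0% viability control.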

Mycobacterium kansasii [2] = test: Antimycobacterial activity against Mycobacterium kansasii 6509/96 after 21 days; format: functional; conditions: 6509/96, 504 h
Mycobacterium kansasii [3] = test: Antimycobacterial activity against Mycobacterium kansasii 235/80 after 14 days; format: functional; conditions: 235/80, 336 h
Mycobacterium kansasii [4] = test: Antimycobacterial activity against Mycobacterium kansasii 6509/96 after 14 days; format: functional; conditions: 6509/96, 336 h
Mycobacterium avium [5] = test: Antimycobacterial activity against INH/RIF/OFX resistant Mycobacterium avium 330/88 after 21 days; format: functional; conditions: 330/88, 504 h
Mycobacterium avium [6] = test: Antimycobacterial activity against INH/RIF/OFX resistant Mycobacterium avium 330/88 after 14 days; format: functional; conditions: 330/88, 336 h
Mycobacterium kansasii [7] = test: Antimycobacterial activity against Mycobacterium kansasii 6509/96 after 7 days; format: functional; conditions: 6509/96, 168 h
HepG2 = test: Cytotoxicity against human HepG2 cells assessed as reduction in cell viability by MTS assay; format: cell-based
Summary of the method: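 HepG2 human hepatocellular carcinoma cells (passage 2-4) were cultured in Eagle's MEM with 10% FBS, 1% L-glutamine and non-essential amino acids. Compounds were dissolved in DMSO and tested in triplicate at eight concentrations. Viability was read by colorimetric MTS tetrazolium reduction. Controls were 100% viability and 0% viability (10% DMSO). IC50 is the concentration reducing viability to 50% of control.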

[8] = test system: Mycobacterium tuberculosis; test: Antimycobacterial activity against Mycobacterium tuberculosis H37Rv after 14 days; format: functional; conditions: 336 h
Mycobacterium kansasii [9] = test: Antimycobacterial activity against Mycobacterium kansasii 235/80 after 21 days; format: functional; conditions: 235/80, 504 h
[10] = test system: Mycobacterium tuberculosis; test: Antimycobacterial activity against Mycobacterium tuberculosis H37Rv after 21 days; format: functional; conditions: 504 h
Mycobacterium kansasii [11] = test: Antimycobacterial activity against Mycobacterium kansasii 235/80 after 7 days; format: functional; conditions: 235/80, 168 h

| Compound | selectivity ratio at 336 h [1] | MIC (Mycobacterium kansasii [2]) [µM] | MIC (Mycobacterium kansasii [3]) [µM] | MIC (Mycobacterium kansasii [4]) [µM] | MIC (Mycobacterium avium [5]) [µM] | MIC (Mycobacterium avium [6]) [µM] | MIC (Mycobacterium kansasii [7]) [µM] | IC50 (HepG2) [µM] | MIC [8] [µM] | MIC (Mycobacterium kansasii [9]) [µM] | MIC [10] [µM] | MIC (Mycobacterium kansasii [11]) [µM] |
| --- | --- | --- | --- | --- | --- | --- | --- | --- | --- | --- | --- | --- |
| CCCCNC(=O)NNC(=O)c1ccncc1 | > 375 | 500 (≈ 118 µg/mL) | 1000 (≈ 236 µg/mL) | 250 (≈ 59.1 µg/mL) | > 1000 | > 1000 | 250 (≈ 59.1 µg/mL) | > 3000 | 8 (≈ 1.89 µg/mL) | 1000 (≈ 236 µg/mL) | 8 (≈ 1.89 µg/mL) | 500 (≈ 118 µg/mL) |
| CCCCCNc1nnc(-c2ccncc2)o1 |  | 1000 (≈ 232 µg/mL) | 1000 (≈ 232 µg/mL) | 1000 (≈ 232 µg/mL) | > 1000 | > 1000 | 500 (≈ 116 µg/mL) |  | 62.5 (≈ 14.5 µg/mL) | 1000 (≈ 232 µg/mL) | 62.5 (≈ 14.5 µg/mL) | 500 (≈ 116 µg/mL) |
| CCCCCCCCCNC(=O)NNC(=O)c1ccncc1 |  | 125 (≈ 38.3 µg/mL) | 62.5 (≈ 19.2 µg/mL) | 125 (≈ 38.3 µg/mL) | 250 (≈ 76.6 µg/mL) | 250 (≈ 76.6 µg/mL) | 62.5 (≈ 19.2 µg/mL) | > 250 | 62.5 (≈ 19.2 µg/mL) | 125 (≈ 38.3 µg/mL) | 125 (≈ 38.3 µg/mL) | 32 (≈ 9.81 µg/mL) |
| CCCCCCCCNc1nnc(-c2ccncc2)o1 |  | 125 (≈ 34.3 µg/mL) | 125 (≈ 34.3 µg/mL) | 125 (≈ 34.3 µg/mL) | 125 (≈ 34.3 µg/mL) | 62.5 (≈ 17.1 µg/mL) | 62.5 (≈ 17.1 µg/mL) |  | 62.5 (≈ 17.1 µg/mL) | 125 (≈ 34.3 µg/mL) | 62.5 (≈ 17.1 µg/mL) | 62.5 (≈ 17.1 µg/mL) |
| CCCCCCCCCCCCCCCCNc1nnc(-c2ccncc2)o1 |  | 500 (≈ 193 µg/mL) | 500 (≈ 193 µg/mL) | 500 (≈ 193 µg/mL) | 250 (≈ 96.6 µg/mL) | 250 (≈ 96.6 µg/mL) | 250 (≈ 96.6 µg/mL) |  | 250 (≈ 96.6 µg/mL) | 500 (≈ 193 µg/mL) | 250 (≈ 96.6 µg/mL) | 250 (≈ 96.6 µg/mL) |
| CCCCCCCCCCCCCCNC(=O)NNC(=O)c1ccncc1 |  | 62.5 (≈ 23.5 µg/mL) | 62.5 (≈ 23.5 µg/mL) | 62.5 (≈ 23.5 µg/mL) | 125 (≈ 47.1 µg/mL) | 125 (≈ 47.1 µg/mL) | 32 (≈ 12 µg/mL) | > 50 | 32 (≈ 12 µg/mL) | 62.5 (≈ 23.5 µg/mL) | 62.5 (≈ 23.5 µg/mL) | 32 (≈ 12 µg/mL) |
| CCCCCCNC(=O)NNC(=O)c1ccncc1 | > 31.3 | 500 (≈ 132 µg/mL) | 250 (≈ 66.1 µg/mL) | 500 (≈ 132 µg/mL) | 500 (≈ 132 µg/mL) | 500 (≈ 132 µg/mL) | 250 (≈ 66.1 µg/mL) | > 1000 | 32 (≈ 8.46 µg/mL) | 250 (≈ 66.1 µg/mL) | 32 (≈ 8.46 µg/mL) | 250 (≈ 66.1 µg/mL) |
| CCCCCCCNC(=O)NNC(=O)c1ccncc1 |  | 250 (≈ 69.6 µg/mL) | 125 (≈ 34.8 µg/mL) | 250 (≈ 69.6 µg/mL) | 250 (≈ 69.6 µg/mL) | 250 (≈ 69.6 µg/mL) | 125 (≈ 34.8 µg/mL) | > 500 | 32 (≈ 8.91 µg/mL) | 125 (≈ 34.8 µg/mL) | 62.5 (≈ 17.4 µg/mL) | 62.5 (≈ 17.4 µg/mL) |
| CCCCNc1nnc(-c2ccncc2)o1 |  | 1000 (≈ 218 µg/mL) | 1000 (≈ 218 µg/mL) | 1000 (≈ 218 µg/mL) | > 1000 | > 1000 | 1000 (≈ 218 µg/mL) |  | 250 (≈ 54.6 µg/mL) | 1000 (≈ 218 µg/mL) | 500 (≈ 109 µg/mL) | 500 (≈ 109 µg/mL) |
| CCCCCCNc1nnc(-c2ccncc2)o1 |  | 500 (≈ 123 µg/mL) | 500 (≈ 123 µg/mL) | 250 (≈ 61.6 µg/mL) | 500 (≈ 123 µg/mL) | 500 (≈ 123 µg/mL) | 125 (≈ 30.8 µg/mL) |  | 250 (≈ 61.6 µg/mL) | 500 (≈ 123 µg/mL) | 250 (≈ 61.6 µg/mL) | 250 (≈ 61.6 µg/mL) |
| CCCCCCCCCCCCNC(=O)NNC(=O)c1ccncc1 |  | 62.5 (≈ 21.8 µg/mL) | 62.5 (≈ 21.8 µg/mL) | 62.5 (≈ 21.8 µg/mL) | 62.5 (≈ 21.8 µg/mL) | 32 (≈ 11.2 µg/mL) | 62.5 (≈ 21.8 µg/mL) | > 50 | 32 (≈ 11.2 µg/mL) | 125 (≈ 43.6 µg/mL) | 32 (≈ 11.2 µg/mL) | 32 (≈ 11.2 µg/mL) |
| CCCCCCCCCCNC(=O)NNC(=O)c1ccncc1 |  | 250 (≈ 80.1 µg/mL) | 62.5 (≈ 20 µg/mL) | 250 (≈ 80.1 µg/mL) | 500 (≈ 160 µg/mL) | 500 (≈ 160 µg/mL) | 125 (≈ 40.1 µg/mL) | > 250 | 16 (≈ 5.13 µg/mL) | 125 (≈ 40.1 µg/mL) | 32 (≈ 10.3 µg/mL) | 32 (≈ 10.3 µg/mL) |
| CCCCCCCCCCNc1nnc(-c2ccncc2)o1 |  | 16 (≈ 4.84 µg/mL) | 16 (≈ 4.84 µg/mL) | 16 (≈ 4.84 µg/mL) | 62.5 (≈ 18.9 µg/mL) | 32 (≈ 9.68 µg/mL) | 16 (≈ 4.84 µg/mL) | > 50 | 16 (≈ 4.84 µg/mL) | 16 (≈ 4.84 µg/mL) | 16 (≈ 4.84 µg/mL) | 8 (≈ 2.42 µg/mL) |
| CCCCCCCCCCCCCCNc1nnc(-c2ccncc2)o1 |  | 250 (≈ 89.6 µg/mL) | 250 (≈ 89.6 µg/mL) | 250 (≈ 89.6 µg/mL) | 250 (≈ 89.6 µg/mL) | 250 (≈ 89.6 µg/mL) | 250 (≈ 89.6 µg/mL) |  | 250 (≈ 89.6 µg/mL) | 250 (≈ 89.6 µg/mL) | 250 (≈ 89.6 µg/mL) | 250 (≈ 89.6 µg/mL) |
